In ChEMBL document CHEMBL5058577, “EUbOPEN Chemogenomics Library 2 (Multiplex)” (2022):

Test system: U2OS
Test: Multiplex assay against U2OS
Assay type: toxicity, cell-based
Conditions: human
How it was run: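 On a CQ1 microscope at 37°C and 5% CO2, live cells were imaged after compound addition. They had been stained at seeding with Hoechst33342, BioTracker Green Microtubule Cytoskeleton Dye, MitoTracker Red and Annexin V Alexa Fluor 680. CellPathfinder machine-learning gating assigned cells to Hoechst high-intensity objects or normal cells, normal cells to healthy, pyknosed or fragmented nuclei, and pyknosed cells to mitotic or apoptotic. Tubulin, mitochondrial-mass and membrane-permeability phenotypes are per cents of healthy-nucleus cells.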

[1] = 12 h, 1 µM, compound concentration 1 uM, replicate 1
[2] = 12 h, 1 µM, compound concentration 1 uM, replicate 2
[3] = 12 h, 10 µM, compound concentration 10 uM, replicate 1
[4] = 12 h, 10 µM, compound concentration 10 uM, replicate 2
[5] = 24 h, 1 µM, compound concentration 1 uM, replicate 1
[6] = 24 h, 1 µM, compound concentration 1 uM, replicate 2
[7] = 24 h, 10 µM, compound concentration 10 uM, replicate 1
[8] = 24 h, 10 µM, compound concentration 10 uM, replicate 2
[9] = 48 h, 1 µM, compound concentration 1 uM, replicate 1
[10] = 48 h, 1 µM, compound concentration 1 uM, replicate 2
[11] = 48 h, 10 µM, compound concentration 10 uM, replicate 1
[12] = 48 h, 10 µM, compound concentration 10 uM, replicate 2

`Cc1ccc(/C(=C\CN2CCCC2)c2ccccn2)cc1` [TRIPROLIDINE] was tested, and the “Population Apoptotic (%)” value [1] was 85%, the “Population Fragmented Nuclei (%)” value [1] was 29% and the “Population Healthy Nuclei (%)” value [1] was 61%. The “Population Hoechst High Intensity Objects (%)” value [1] was 2%, the “Population Membrane Permeable-Phenotype (%)” value [1] was 4% and the “Population Mitochondria Different-Phenotype (%)” value [1] was 2%. For the same molecule, the “Population Mitotic Cells (%)” value [1] was 15%, the “Population Normal (%)” value [1] was 97% and the “Population Pyknosed Nuclei (%)” value [1] was 8%. The “Population Tubulin-Different-Phenotype (%)” value [1] was 1%, the “Total Cell Count” value [1] was 244 and the “Population Fragmented Nuclei (%)” value [2] was 18%. The “Population Healthy Nuclei (%)” value [2] was 70%, the “Population Hoechst High Intensity Objects (%)” value [2] was 3% and the “Population Membrane Permeable-Phenotype (%)” value [2] was 6%. The “Population Mitochondria Different-Phenotype (%)” value [2] was 1%, the “Population Mitotic Cells (%)” value [2] was 14% and the “Population Normal (%)” value [2] was 96%. The “Population Pyknosed Nuclei (%)” value [2] was 11%, the “Population Tubulin-Different-Phenotype (%)” value [2] was 5% and the “Total Cell Count” value [2] was 126. The “Population Apoptotic (%)” value [3] was 87%, the “Population Fragmented Nuclei (%)” value [3] was 25% and the “Population Healthy Nuclei (%)” value [3] was 64%. For the same molecule, the “Population Hoechst High Intensity Objects (%)” value [3] was 3%, the “Population Membrane Permeable-Phenotype (%)” value [3] was 29% and the “Population Mitochondria Different-Phenotype (%)” value [3] was 23%. The “Population Mitotic Cells (%)” value [3] was 12%, the “Population Normal (%)” value [3] was 96% and the “Population Pyknosed Nuclei (%)” value [3] was 9%. For the same molecule, the “Population Tubulin-Different-Phenotype (%)” value [3] was 24%, the “Total Cell Count” value [3] was 264 and the “Population Apoptotic (%)” value [4] was 75%. The “Population Fragmented Nuclei (%)” value [4] was 15%, the “Population Healthy Nuclei (%)” value [4] was 77% and the “Population Hoechst High Intensity Objects (%)” value [4] was 0%. The “Population Membrane Permeable-Phenotype (%)” value [4] was 14%, the “Population Mitochondria Different-Phenotype (%)” value [4] was 18% and the “Population Mitotic Cells (%)” value [4] was 25%. For the same molecule, the “Population Normal (%)” value [4] was 99%, the “Population Pyknosed Nuclei (%)” value [4] was 7% and the “Population Tubulin-Different-Phenotype (%)” value [4] was 15%. The “Total Cell Count” value [4] was 114, the “Population Apoptotic (%)” value [5] was 89% and the “Population Fragmented Nuclei (%)” value [5] was 23%. For the same molecule, the “Population Healthy Nuclei (%)” value [5] was 66%, the “Population Hoechst High Intensity Objects (%)” value [5] was 1% and the “Population Membrane Permeable-Phenotype (%)” value [5] was 4%. For the same molecule, the “Population Mitochondria Different-Phenotype (%)” value [5] was 3%, the “Population Mitotic Cells (%)” value [5] was 10% and the “Population Normal (%)” value [5] was 98%. For the same molecule, the “Population Pyknosed Nuclei (%)” value [5] was 9%, the “Population Tubulin-Different-Phenotype (%)” value [5] was 2% and the “Total Cell Count” value [5] was 297. The “Population Apoptotic (%)” value [6] was 81%, the “Population Fragmented Nuclei (%)” value [6] was 20% and the “Population Healthy Nuclei (%)” value [6] was 68%. The “Population Hoechst High Intensity Objects (%)” value [6] was 4%, the “Population Membrane Permeable-Phenotype (%)” value [6] was 9% and the “Population Mitochondria Different-Phenotype (%)” value [6] was 6%. For the same molecule, the “Population Mitotic Cells (%)” value [6] was 18%, the “Population Normal (%)” value [6] was 96% and the “Population Pyknosed Nuclei (%)” value [6] was 11%. The “Population Tubulin-Different-Phenotype (%)” value [6] was 5%, the “Total Cell Count” value [6] was 150 and the “Population Apoptotic (%)” value [7] was 75%. For the same molecule, the “Population Fragmented Nuclei (%)” value [7] was 27%, the “Population Healthy Nuclei (%)” value [7] was 62% and the “Population Hoechst High Intensity Objects (%)” value [7] was 2%. For the same molecule, the “Population Membrane Permeable-Phenotype (%)” value [7] was 12%, the “Population Mitochondria Different-Phenotype (%)” value [7] was 15% and the “Population Mitotic Cells (%)” value [7] was 24%. For the same molecule, the “Population Normal (%)” value [7] was 97%, the “Population Pyknosed Nuclei (%)” value [7] was 10% and the “Population Tubulin-Different-Phenotype (%)” value [7] was 8%. For the same molecule, the “Total Cell Count” value [7] was 320, the “Population Apoptotic (%)” value [8] was 78% and the “Population Fragmented Nuclei (%)” value [8] was 19%. The “Population Healthy Nuclei (%)” value [8] was 70%, the “Population Hoechst High Intensity Objects (%)” value [8] was 1% and the “Population Membrane Permeable-Phenotype (%)” value [8] was 11%. For the same molecule, the “Population Mitochondria Different-Phenotype (%)” value [8] was 13%, the “Population Mitotic Cells (%)” value [8] was 21% and the “Population Normal (%)” value [8] was 98%. The “Population Pyknosed Nuclei (%)” value [8] was 9%, the “Population Tubulin-Different-Phenotype (%)” value [8] was 6% and the “Total Cell Count” value [8] was 149. For the same molecule, the “Population Apoptotic (%)” value [9] was 86%, the “Population Fragmented Nuclei (%)” value [9] was 17% and the “Population Healthy Nuclei (%)” value [9] was 73%. The “Population Hoechst High Intensity Objects (%)” value [9] was 2%, the “Population Membrane Permeable-Phenotype (%)” value [9] was 3% and the “Population Mitochondria Different-Phenotype (%)” value [9] was 3%. The “Population Mitotic Cells (%)” value [9] was 13%, the “Population Normal (%)” value [9] was 97% and the “Population Pyknosed Nuclei (%)” value [9] was 9%. The “Population Tubulin-Different-Phenotype (%)” value [9] was 3%, the “Total Cell Count” value [9] was 398 and the “Population Apoptotic (%)” value [10] was 76%. For the same molecule, the “Population Healthy Nuclei (%)” value [10] was 75%, the “Population Hoechst High Intensity Objects (%)” value [10] was 3% and the “Population Membrane Permeable-Phenotype (%)” value [10] was 5%. For the same molecule, the “Population Mitotic Cells (%)” value [10] was 23%, the “Population Normal (%)” value [10] was 96% and the “Population Pyknosed Nuclei (%)” value [10] was 6%. For the same molecule, the “Population Tubulin-Different-Phenotype (%)” value [10] was 4%, the “Total Cell Count” value [10] was 209 and the “Population Apoptotic (%)” value [11] was 86%. The “Population Fragmented Nuclei (%)” value [11] was 24%, the “Population Healthy Nuclei (%)” value [11] was 65% and the “Population Hoechst High Intensity Objects (%)” value [11] was 2%. The “Population Membrane Permeable-Phenotype (%)” value [11] was 11%, the “Population Mitochondria Different-Phenotype (%)” value [11] was 8% and the “Population Mitotic Cells (%)” value [11] was 13%. For the same molecule, the “Population Normal (%)” value [11] was 97%, the “Population Pyknosed Nuclei (%)” value [11] was 9% and the “Population Tubulin-Different-Phenotype (%)” value [11] was 7%. The “Total Cell Count” value [11] was 453, the “Population Apoptotic (%)” value [12] was 89% and the “Population Fragmented Nuclei (%)” value [12] was 15%. For the same molecule, the “Population Healthy Nuclei (%)” value [12] was 74%, the “Population Hoechst High Intensity Objects (%)” value [12] was 4% and the “Population Membrane Permeable-Phenotype (%)” value [12] was 9%. For the same molecule, the “Population Mitotic Cells (%)” value [12] was 10%, the “Population Normal (%)” value [12] was 95% and the “Population Tubulin-Different-Phenotype (%)” value [12] was 6%. For the same molecule, the “Total Cell Count” value [12] was 203.
